Tests used:
[1] = system: NCI full panel of 60 cell lines; experiment: NCI 5-dose assay, full panel overview; type: cell-based, human; details: for CC50: Homo sapiens, 60 cell, read-out: pLC50 MG_MID (converted); for cytotoxicity in NCI screen: in words; for pTGI MG_MID: mean graph midpoint over all tested cell lines; for pTGI No. giving positive results: number of cell lines for which TGI ≤100 μM; for cellular lines with 50% growth inhibition at submicromolar concentrations: number of cell lines of those tested
How it was run: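 Five-dose NCI standard protocol screen of test compound against 60 human tumour lines from nine cancer types. pGI₅₀, pTGI and pLC₅₀ are −log molar concentrations giving 50% net growth inhibition, total growth inhibition and 50% net cell death. MG_MID is the arithmetic mean over all tested lines. Counts give the lines with each value ≤100 μM. Where an effect was not reached, the highest tested concentration was used.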

purified tubulin = experiment: Assembly of purified tubulin; type: biochemical; details: data not presented
tubulin = experiment: Inhibition of colchicine binding to tubulin; details: data not presented
K562 cells [2] = experiment: Annexin V-FITC/PI staining flow cytometry; type: cell-based, human; details: 10 μM, 24 h
How it was run: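 K562 cells were grown in RPMI 1640 with 5% FBS and antibiotics at 37 °C in 5% CO₂, then exposed to test compound for 24 h. Cells were harvested, centrifuged at 800 rpm for 10 min and washed in PBS. 10⁵ cells per sample were stained with annexin V-FITC plus PI for 15 min in the dark. Flow cytometry read FL1 (530 nm) and FL3 (>575 nm) over 10,000 events. Areas: C1 necrotic, C2 late apoptotic, C3 viable, C4 early apoptotic.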

K562 cells [3] = experiment: Cell morphology under light microscopy; type: cell-based, human; details: K562, 48 h, 10 and 25 μM
How it was run: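 K562 cells, cultured in medium with 5% FBS, 100 U/mL penicillin and 100 μg/mL streptomycin at 37 °C under 5% CO₂, were seeded at 8 × 10³/well and exposed to test compound for 48 h alongside untreated control. Morphology was then examined by light microscopy at 200× magnification.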

pro-caspase 6 = experiment: Western blotting analysis of pro-caspase 6; type: cell-based, human; details: K562, 10 μM, 48 h
How it was run: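 K562 cells were seeded at 1.5 × 10⁵/well and treated 48 h with 10 μM test compound. Lysate protein was measured by Lowry assay, run on SDS-PAGE and transferred to nitrocellulose. Pro-caspase 3 and 6 were detected with specific alkaline phosphatase-conjugated antibodies. Loading was checked by Ponceau red and β-actin immunoblot, and bands were quantified by densitometry. Blots are representative of at least three experiments.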

K562 cells [4] = experiment: Hoechst 33342 nuclear staining, fluorescence microscopy; type: cell-based, human; details: 10 μM, 48 h
How it was run: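 K562 cells were plated at 8 × 10³/well on poly-D-lysine-coated plates and left to adhere overnight. They were prestained with Hoechst 33342 in medium for 30 min, washed with PBS and resuspended in medium, then given test compound or vehicle for 48 h.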

`COc1ccc(NC(=O)COc2ccccc2)c(C(N)=O)c1` [Compound 17r, 5-Methoxy-2-(2-phenoxyacetamido)benzamide] was tested, and the CC50 [1] was over 97.7 µM, the “cytotoxicity in NCI screen” value [1] was “low cytotoxicity” and the “pTGI MG_MID” value [1] was 4.31. The “pTGI No. giving positive results” value [1] was 25, the “cellular lines with 50% growth inhibition at submicromolar concentrations” value [1] was 30 of 56 and the “effects on the assembly of purified tubulin” value (shortened to “effects on the assembly”) (purified tubulin) was “negligible effects”. The “inhibition of colchicine binding to tubulin” value (“inhibition … to tubulin” below) (tubulin) was “negligible effects”.
With `NC(=O)c1cc(I)ccc1NC(=O)COc1ccccc1` [Compound 17j, 5-Iodo-2-(2-phenoxyacetamido)benzamide] the necrotic cells (K562 cells [2]) was “no necrotic cells were detected”, the morphological changes (K562 cells [3]) was “remarkable reduction in cell number and cell size” and the “reduction in the level of pro-caspase 6” value (pro-caspase 6) was −20%. The CC50 [1] was over 89.1 µM, the “cytotoxicity in NCI screen” value [1] was “low cytotoxicity” and the “pTGI MG_MID” value [1] was 4.45. For the same molecule, the “pTGI No. giving positive results” value [1] was 25, the “cellular lines with 50% growth inhibition at submicromolar concentrations” value [1] was 44 of 56 and the “nuclear morphology typical of apoptosis” value (K562 cells [4]) was “chromatin condensation and nuclear fragmentation”. The “effects on the assembly” value (purified tubulin) was “negligible effects” and the “inhibition … to tubulin” value (tubulin) was “negligible effects”.
For `COc1cc(NC(=O)COc2ccccc2)c(C(N)=O)cc1OC` [Compound 17u, 4,5-Dimethoxy-2-(2-phenoxyacetamido)benzamide], the morphological changes (K562 cells [3]) was “remarkable reduction in cell number and cell size”, the “reduction in the level of pro-caspase 6” value (pro-caspase 6) was −50% and the CC50 [1] was over 93.3 µM. For the same molecule, the “cytotoxicity in NCI screen” value [1] was “low cytotoxicity”, the “pTGI MG_MID” value [1] was 4.31 and the “pTGI No. giving positive results” value [1] was 23. The “cellular lines with 50% growth inhibition at submicromolar concentrations” value [1] was 26 of 58, the “nuclear morphology typical of apoptosis” value (K562 cells [4]) was “chromatin condensation and nuclear fragmentation” and the “effects on the assembly” value (purified tubulin) was “negligible effects”. The “inhibition … to tubulin” value (tubulin) was “negligible effects”.
For `NC(=O)c1cc(Cl)ccc1NC(=O)COc1ccccc1` [Compound 17f, 5-Chloro-2-(2-phenoxyacetamido)benzamide], the CC50 [1] was over 100 µM, the “cytotoxicity in NCI screen” value [1] was “low cytotoxicity” and the “pTGI MG_MID” value [1] was 4.14. For the same molecule, the “pTGI No. giving positive results” value [1] was 10, the “cellular lines with 50% growth inhibition at submicromolar concentrations” value [1] was 3 of 57 and the “effects on the assembly” value (purified tubulin) was “negligible effects”. For the same molecule, the “inhibition … to tubulin” value (tubulin) was “negligible effects”.
